Experimental data as given in ChEMBL document CHEMBL4477205, “Discovery of New Chemical Entities for Old Targets: Insights on the Lead Optimization of Chromone-Based Monoamine Oxidase B (MAO-B) Inhibitors” (J Med Chem, 2016).
The source made the active and inactive calls. The calls are words filed in the database; no cut-off is given here.

What was measured:
[1] = biological target: T1, Amine oxidase [flavin-containing] B (Homo sapiens, UniProt P27338); experiment: biochemical; type: cell-based, BTI-TN-5B1-4
T1 sequence (P27338 whole entry): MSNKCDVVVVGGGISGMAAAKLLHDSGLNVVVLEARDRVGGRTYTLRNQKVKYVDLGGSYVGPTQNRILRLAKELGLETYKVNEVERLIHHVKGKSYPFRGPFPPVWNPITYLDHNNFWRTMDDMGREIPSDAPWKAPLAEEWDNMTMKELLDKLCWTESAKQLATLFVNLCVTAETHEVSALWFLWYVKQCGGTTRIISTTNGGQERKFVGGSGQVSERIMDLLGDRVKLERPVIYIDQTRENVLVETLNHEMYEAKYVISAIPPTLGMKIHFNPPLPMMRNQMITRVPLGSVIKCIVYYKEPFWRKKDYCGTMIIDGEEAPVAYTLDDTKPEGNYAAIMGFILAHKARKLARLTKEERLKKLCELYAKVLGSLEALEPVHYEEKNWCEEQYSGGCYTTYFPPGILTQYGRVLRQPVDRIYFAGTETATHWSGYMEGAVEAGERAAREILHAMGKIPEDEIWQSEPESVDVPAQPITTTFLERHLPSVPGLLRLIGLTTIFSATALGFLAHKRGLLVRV

[2] = biological target: T2, Amine oxidase [flavin-containing] A (Homo sapiens, UniProt P21397); experiment: Inhibition of human microsomal MAO-A expressed in recombinant baculovirus infected insect BTI-TN-5B1-4 cells assessed as reduction in H2O2 production at 10 uM using p-tyramine as substrate after 15 mins by fluorescence assay
T2 sequence (P21397 whole entry): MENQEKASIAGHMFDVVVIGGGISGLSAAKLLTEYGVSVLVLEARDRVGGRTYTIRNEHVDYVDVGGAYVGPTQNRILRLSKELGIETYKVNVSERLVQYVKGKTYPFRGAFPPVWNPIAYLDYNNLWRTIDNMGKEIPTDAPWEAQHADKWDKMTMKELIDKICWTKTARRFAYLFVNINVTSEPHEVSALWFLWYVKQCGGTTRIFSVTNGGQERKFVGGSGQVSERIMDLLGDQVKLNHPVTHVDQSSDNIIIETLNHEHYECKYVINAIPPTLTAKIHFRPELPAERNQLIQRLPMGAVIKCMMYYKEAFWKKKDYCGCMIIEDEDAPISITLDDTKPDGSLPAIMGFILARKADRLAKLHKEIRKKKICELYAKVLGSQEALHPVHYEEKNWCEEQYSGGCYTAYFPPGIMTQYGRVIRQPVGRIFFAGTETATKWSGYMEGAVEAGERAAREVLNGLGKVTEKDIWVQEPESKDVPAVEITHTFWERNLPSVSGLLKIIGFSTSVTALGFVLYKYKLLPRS

[3] = species: Homo sapiens; experiment: Selectivity index, ratio of IC50 for human microsomal MAO-A expressed in recombinant baculovirus infected insect BTI-TN-5B1-4 cells to IC50 for human microsomal MAO-B expressed in recombinant baculovirus infected insect BTI-TN-5B1-4 cells
[4] = biological target: T2, Amine oxidase [flavin-containing] A; experiment: Inhibition of human microsomal MAO-A expressed in recombinant baculovirus infected insect BTI-TN-5B1-4 cells assessed as reduction in H2O2 production at 100 uM using p-tyramine as substrate after 15 mins by fluorescence assay
[5] = biological target: T1, Amine oxidase [flavin-containing] B; experiment: Reversible inhibition of human microsomal MAO-B expressed in recombinant baculovirus infected insect BTI-TN-5B1-4 cells assessed as increase in residual enzyme activity at 40 nM after 60 mins; conditions: bti-tn-5b1-4, 1 h, 0.04 µM
[6] = tested on: SH-SY5Y; experiment: Cytotoxicity against human SH-SY5Y cells assessed as cell viability at 10 uM after 24 hrs by MTT assay (reference value: […] +/- 11.7 %); type: functional; conditions: read-out: Activity
[7] = tested on: SH-SY5Y; experiment: Cytotoxicity against human SH-SY5Y cells assessed as cell viability at 1 uM after 24 hrs by MTT assay (reference value: […] +/- 11.7 %); type: functional; conditions: read-out: Activity
[8] = tested on: SH-SY5Y; experiment: Cytotoxicity against human SH-SY5Y cells assessed as reduction in cell viability at 1 to 10 uM after 24 hrs by neutral red uptake assay; type: functional, cell-based
Summary of the method: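 SH-SY5Y cells grown to confluence over 3 days and exposed 24 h to compound at 1 and 10 μM in serum-free medium, with a 0.1% DMSO vehicle control. Neutral red 50 μg/mL added for 2 h at 37 °C. Dye extracted with ethanol/water (1:1) containing 5% acetic acid and read at 540 nm. Uptake expressed as % of control.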

[9] = biological target: T2, Amine oxidase [flavin-containing] A; experiment: Inhibition of human microsomal MAO-A expressed in recombinant baculovirus infected insect BTI-TN-5B1-4 cells assessed as reduction in H2O2 production using p-tyramine as substrate after 15 mins by fluorescence assay
[10] = tested on: SH-SY5Y; experiment: Cytotoxicity against human SH-SY5Y cells assessed as reduction in cell viability at 1 uM after 24 hrs by MTT assay; type: functional, cell-based

## O=C(Nc1ccc(O)cc1)c1coc2ccccc2c1=O
[1]; read-out: IC50
  IC50: 1380 nM
[2]
  INH: Not Active
[3]
  Ratio IC50: > 7.2

## C[C@H](NCc1ccc(OCc2cccc(F)c2)cc1)C(N)=O [SAFINAMIDE]
[4]
  INH: Not Active
[5]
  inhibition (INH): Active

## O=C(Nc1cccc(Cl)c1)c1coc2ccccc2c1=O
[6]
  viability at 10 µM: 43.7%
[7]
  viability at 1 µM: 64.3%
[8]
  Activity: inactive

## O=C(Nc1ccc(Cl)c(Cl)c1)c1coc2ccccc2c1=O
[1]; bti-tn-5b1-4
  IC50: Nd(Insoluble)
[9]
  IC50: Nd(Insoluble)

## O=C(Nc1ccc(S)cc1)c1coc2ccccc2c1=O
[1]; bti-tn-5b1-4
  IC50: Nd(Insoluble)
[9]
  IC50: Nd(Insoluble)

## O=C(Nc1cc(Cl)c(Cl)c(Cl)c1)c1coc2ccccc2c1=O
[1]; bti-tn-5b1-4
  IC50: Nd(Insoluble)
[9]
  IC50: Nd(Insoluble)

## Cc1ccc(NC(=O)c2coc3ccccc3c2=O)cc1C
[6]
  viability at 10 µM: 74.5%
[8]
  Activity: inactive
[10]
  Activity: inactive
